According to article PMC11061834 (Journal of Natural Products, 2024):

Key:
3T3-L1 cells = assay: Cell viability / cytotoxicity, CCK-8 assay; type: cell-based; conditions: CCK-8, 48 h
How it was run: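 3T3-L1 preadipocytes were seeded at 1 × 10^3 cells per well and incubated for 12 h. They were then exposed to varying concentrations of test compound for 48 h. Viability was measured with the CCK-8 kit following the manufacturer's guidelines, reading optical density at 450 nm. Data are means ± SD from triplicate experiments (n = 3), compared by Student's t test at P ≤ 0.05.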

[1] = cited from earlier work
PPARγ = conditions: cited from earlier work

Row | Structure (SMILES) | maximum noncytotoxic concentration (3T3-L1 cells) [µM] | antiadipogenic activity (in words) [1] | PPARγ inhibitory effect (in words) (PPARγ)
1 | C=C(c1ccc(O)c(Oc2cc3c(cc2OC)CCN(C)[C@@H]3Cc2ccc(OC)cc2)c1)[C@@H]1c2cc(OC)c(OC)cc2CCN1C [Compound 2, 1R,1′R-neoneferine A] | 15 | – | –
2 | C=C(c1ccc(O)c(Oc2cc3c(cc2OC)CCN(C)[C@@H]3Cc2ccc(OC)cc2)c1)[C@H]1c2cc(OC)c(OC)cc2CCN1C [Compound 3, 1R,1′S-neoneferine A] | 5 | – | –
3 | C=C(c1ccc(O)c(Oc2cc3c(cc2OC)CCN(C)[C@@H]3Cc2ccc(OC)cc2)c1)[C@@H]1c2cc(O)c(OC)cc2CCN1C [Compound 4, 1R,1′R-neoisoliensinine A] | 10 | – | –
4 | C=C(c1ccc(O)c(Oc2cc3c(cc2OC)CCN(C)[C@@H]3Cc2ccc(OC)cc2)c1)[C@H]1c2cc(O)c(OC)cc2CCN1C [Compound 5, 1R,1′S-neoisoliensinine A] | 5 | – | –
5 | COc1ccc(C[C@@H]2c3cc(Oc4cc(C[C@@H]5c6cc(OC)c(OC)cc6CCN5C)ccc4O)c(OC)cc3CCN2C)cc1 [Compound 7, neferine] | 10 | antiadipogenic activity | PPARγ inhibitory effect
6 | COc1ccc(C[C@@H]2c3cc(Oc4cc(C[C@H]5c6cc(OC)c(OC)cc6CCN5C)ccc4O)c(OC)cc3CCN2C)cc1 [Compound 8, 1′-epi-neferine] | 5 | – | –
